A selection: hits, their analogues and other compounds. The true share with any hit is near 1.5%.
MK inhibit – blocks S. pneumoniae mevalonate kinase; purified MK, PK/LDH-coupled NADH absorbance 340 nm; inhibition, % at 10 µM; 65,000 tested, 0.48% active; AID 555;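 active = ranked among the strongest by inhibition in the single 10 µM screen, a fixed top-ranked set picked for dose follow-up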
TNAP act mid DEA – human TNAP activation, intermediate phosphate acceptor; P05186; purified TNAP, CDP-star luminescence, 100 mM DEA, 30 min; active compounds read high; scale: 0 levamisole-inhibited, 1 vehicle-only enzyme; activation factor at 20 µM; 64,000 tested, under 10 active; AID 813;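 active = activation factor of at least 2 at 20 µM, relative to controls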
Target sequence (P05186 whole entry, looked up): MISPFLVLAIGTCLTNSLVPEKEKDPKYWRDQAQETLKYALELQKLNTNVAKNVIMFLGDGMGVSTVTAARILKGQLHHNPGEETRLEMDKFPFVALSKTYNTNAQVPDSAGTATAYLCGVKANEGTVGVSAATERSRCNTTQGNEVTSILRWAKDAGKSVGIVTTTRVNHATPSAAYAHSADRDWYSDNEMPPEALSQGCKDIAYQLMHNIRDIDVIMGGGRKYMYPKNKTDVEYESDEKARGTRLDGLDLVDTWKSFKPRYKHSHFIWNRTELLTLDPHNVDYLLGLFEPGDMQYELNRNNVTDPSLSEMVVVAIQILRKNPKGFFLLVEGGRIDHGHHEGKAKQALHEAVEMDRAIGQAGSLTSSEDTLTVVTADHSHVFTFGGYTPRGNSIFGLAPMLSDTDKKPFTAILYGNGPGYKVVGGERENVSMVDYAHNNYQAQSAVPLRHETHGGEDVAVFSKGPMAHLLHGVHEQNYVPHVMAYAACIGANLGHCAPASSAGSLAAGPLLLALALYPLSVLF
Spn DPM-DC inh – blocks S. pneumoniae diphosphomevalonate decarboxylase; calls only at 10 µM; purified DPM-DC, PK/LDH coupled NADH fluorescence; 65,000 tested, 0.49% active; AID 556;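 active = the 320 compounds with the highest percent inhibition in the single-dose primary screen, excluding strongly autofluorescent ones, cut at about 32% in these data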;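 also: kinetic rate of NADH fluorescence loss reporting ADP formed by the decarboxylase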
AP complement – alternative pathway complement inhibition, orthogonal assay; Human serum alternative complement pathway, LPS-coated ELISA, C3 deposition; tested in compound mixtures; inhibition, % at 5 µM; 62,000 tested, 0.08% active; AID 1235;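 active = inhibition above 30% in each of the two pooled mixtures holding the compound, so the lower value exceeds 30%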;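 also: 0% = serum in Mg-EGTA without compound and 100% = EDTA serum blank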
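Medium: diluted human serum in Mg2+-EGTA GVB++. Assay system: human serum complement alternative pathway, C3 deposition onto LPS. Also added: Plate-bound LPS. Technique: Anti-C3 ELISA, OD 450 nm. Measure: percent inhibition. Incubation: 1 h at 37 °C. Dosing: 5 µM each compound, pools of ten, 50 µM per pool.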
Ec RNAP inh – blocks E. coli RNA polymerase transcription; AID 559; fluorescence transcription assay; 62,000 tested, 0.2% active; P0A8V2; inhibition, %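 (tested at 10 µM)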; in the data active = inhibition above about 20%;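 also: 0% = enzyme without compound and 100% = no enzyme blank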
PMK inhibit – inhibitors of Streptococcus pneumoniae phosphomevalonate kinase | purified PMK, PK/LDH-coupled NADH absorbance 340 nm | inhibition, % at 10 µM | 65,000 tested, 0.49% active;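 active = top-ranked compounds by inhibition in the single 10 µM screen, taking a fixed number of the strongest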;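 also: 0% = full reaction with DMSO carrier and 100% = background rate without enzyme reaction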
Starred values were filed as active, the others as inactive; i = inactive; . = no result shown; + = active, no number; [ ] = remark or other dose.

SMILES	MK inhibit	TNAP act mid DEA	Spn DPM-DC inh	AP complement	Ec RNAP inh	PMK inhibit
Cc1cc(=O)n2[nH]c(-c3ccccc3Cl)cc2n1	0.0	1	i	-1.0	-1.2	25.0*
CC(CCc1ccco1)NC(=O)Cn1ncc2c1-c1ccccc1OC2 (stereo not drawn)	0.0	0.8	i	9.7	7.1	0.0
CCOc1cc(S(=O)(=O)NCCc2cccc(C)c2)c(OCC)cc1-n1cnnn1	4.0	0.9	.	8.2	6.0	11.0
COc1ccc(S(=O)(=O)Nc2ccc(O)c3ccccc23)cc1	4.0	0.7	i	7.1	23.9*	3.0
N#Cc1ccc(Oc2cccnc2)cc1C#N	4.0	1	i	0.5	6.1	8.0
CCCCOc1ccc(Cl)cc1CSc1nnc(CC)n1N	10.0	0.9	i	16.8	.	6.0
CCOc1cc(CN2CCN(C(=O)c3ccco3)CC2)ccc1OC	51.0*	0.9	i	4.3	11.3	0.0
N#Cc1cc2ccccc2nc1SCc1cccnc1	7.0	0.9	i	11.1	8.6	29.0*
FC(F)(F)c1cc(-c2ccco2)nc(-n2nnc3ccccc32)n1	5.0	0.9	+	2.8	3.4	11.0
O=C(c1n[nH]c(=O)c2ccccc12)N1CCN(C2c3ccccc3-c3ccccc32)CC1	1.0	0.9	i	-6.0	9.0	29.0*
CCOC(=O)C1CCN(Cc2ccc(N(C)C)cc2)CC1	43.0*	0.9	i	5.9	-2.9	0.0
O=C(OCC(=O)N1CCc2ccccc21)C1=COCCO1	10.0	0.9	i	13.8	1.4	9.0
O=C(NCc1ccccc1F)C1CCN(C(=O)NCc2ccccc2)CC1	6.0	0.9	i	33.1*	-2.5	13.0
O=C(CSc1ccc2nnc(-c3ccccn3)n2n1)Nc1ccc2c(c1)OCO2	3.0	0.9	i	28.6	5.2	0.0
c1ccc2[nH]c(SN3CCOCC3)nc2c1	54.0*	1	i	9.8	7.4	13.0
CCOC(=O)C1CCN(Cc2ccc(OC)cc2OC)CC1	51.0*	0.9	i	3.5	4.3	0.0
CCOc1ccc2[nH]c(=O)c(CN(CCO)C(=O)c3ccc(Br)cc3)cc2c1	1.0	0.9	i	13.5	2.3	42.0*
CC1CC(C)CN(CCCNC(=O)Cn2ncc3c(=O)oc4ccccc4c32)C1 (stereo not drawn)	10.0	1	+	10.0	3.1	7.0
COc1ccc(-n2c(COc3cccc(C)c3)nnc2SCC(=O)NCc2ccco2)cc1	0.0	0.8	i	1.4	21.8*	21.0
c1ccc2c(-c3nc(C4CCCCC4)no3)cc(-c3ccncc3)nc2c1	0.0	0.8	i	5.7	7.0	16.0
COC(=O)c1nnn(CC(=O)Nc2cccc(OC)c2)c1C(=O)OC	5.0	0.9	i	10.9	9.7	16.0
COC(=O)c1cc(COc2ccc3c4c(c(=O)oc3c2)CCCC4)c(C)o1	1.0	0.9	.	20.2	-3.4	3.0
C=C(C)c1cccc(C(C)(C)NC(=O)N2CCN(CC(N)=O)CC2)c1	8.0	0.9	i	18.0	-4.5	8.0
COc1cccc(NC(=O)N(Cc2cc3cc(C)cc(C)c3[nH]c2=O)CC2COCCO2)c1 (stereo not drawn)	9.0	0.9	i	-1.7	4.0	0.0
